Assay outcomes as filed in PubChem BioAssay.
Sampled rows, rich in hits. Any-hit rate of the full collection: about 2.3%.
PAX8 inh HTS – inhibitors of PAX8-driven TPO luciferase reporter, primary screen, RMG-I cells, single concentration. SteadyGlo, 24 h. inhibition, % at 12.6 µM. actives 1.2% (n = 360,000). AID 652154, 2013;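 active means mean replicate inhibition at least 60% with every replicate also reaching 60%; inconclusive means only one of the two criteria is met; inactive means mean below 60% and not all replicates reaching 60%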;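 further: luciferase light reporting Pax8 driven TPO promoter activity; plate controls were median of neutral control wells for no effect and mitoxantrone controls for full effect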
Arr AP2 block – inhibitors of beta-arrestin/AP2 binding, primary screen, biochemical, GPCR trafficking, flow cytometry; beta-arrestin 1 C-terminal peptide binding to AP2 beta2-adaptin appendage (human); FITC-arrestin peptide / GST-AP2 beads; AP2 beta2 appendage carries R879A mutation; inhibition, % at 10 µM; actives 0.31% (n = 340,000); AID 504490, 2011;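 active means inhibition above a set limit, near 3 SD of compounds lacking own fluorescence, cut at about 54% in these data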;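 further: plate controls were DMSO wells for no effect and 5 µM unlabelled arrestin peptide for full effect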
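Assay system: GST-AP2 R879A bound to glutathione beads, E. coli-expressed; Medium: PBS with 0.05% Tween 20 and 0.1% BSA; Also added: fluorescein-tagged arrestin peptide at 50 nM final; Timing: 12 min plus 1 h, RT; Measured by: flow cytometry, FL1 (488/535 nm); Evaluation: percent drop in bead-associated FITC signal.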
Rtt109 Vps75 – inhibitors of C. albicans Rtt109/Vps75 HAT, primary screen, biochemical, ThioGlo CoA-SH fluorescence, plate reader; purified Rtt109/Vps75, 4 h; inhibition, % at 34.9 µM; actives 0.16% (n = 330,000);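 active means inhibition of at least 50% in every replicate; inconclusive means best replicate reaches 50% inhibition but some replicates fall short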
Target sequence (Q5AAJ8 whole entry, looked up): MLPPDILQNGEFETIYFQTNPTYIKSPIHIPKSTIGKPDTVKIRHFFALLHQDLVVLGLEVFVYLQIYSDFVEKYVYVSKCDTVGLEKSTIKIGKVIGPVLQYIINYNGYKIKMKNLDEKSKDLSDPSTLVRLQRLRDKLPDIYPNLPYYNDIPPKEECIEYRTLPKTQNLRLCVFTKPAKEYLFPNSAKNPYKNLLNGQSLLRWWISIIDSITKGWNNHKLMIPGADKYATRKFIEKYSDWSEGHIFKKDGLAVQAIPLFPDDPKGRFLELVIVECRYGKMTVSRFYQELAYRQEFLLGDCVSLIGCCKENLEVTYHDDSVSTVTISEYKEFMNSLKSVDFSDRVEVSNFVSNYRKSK
HIV Env fusion – inhibitors of HIV-1 Env-driven cell-cell fusion, primary screen, HeLa-JRFL effector, CEM21 target cells, luciferase. inhibition, % at 12.3 µM. actives 1.1% (n = 360,000). AID 651610, 2012;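 active means mean replicate inhibition score of at least 50 and every replicate individually at or above 50; inconclusive means only one of the two criteria met; inactive means mean below 50 and not all replicates reaching 50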;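 further: 0% = plate neutral controls and 100% = maraviroc near 300 nM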
N-glyco inh – increase of ERlucT glycosylation luciferase signal, primary screen, N-linked glycosylation inhibitor project, D54 ERlucT cells, luminescence, set 2 | D54 ERlucT glycosylation luciferase reporter, 24 h; percent of 100 nM tunicamycin response | reporter increase, % at 12.5 µM | actives 0.23% (n = 360,000);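 active means mean luciferase reporter signal, scaled so untreated is 0 and the glycosylation-blocking control 100, at or above a set limit in every replicate; inconclusive means mean reaches the limit but not every replicate does; inactive means mean below the limit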;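 further: luciferase carries N-glycosylation sites so blocking glycosylation raises the light; 0% = median of neutral control wells and 100% = median of 100 nM tunicamycin wells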
PfHsp90 yeast 2 – growth inhibition of PfHsp90-expressing yeast, primary screen, antimalarial PfHsp90 inhibitor project, S. cerevisiae, BacTiter-Glo luminescence, single point, set 2; BacTiter-Glo ATP, 48 h; yeast lacking PDR1 and PDR3 efflux regulators; inhibition, % at 9.4 µM; actives 0.32% (n = 310,000); AID 504621, 2011;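 active means every replicate shows inhibition above about 80%, whatever the replicate mean, limit read from the data; inconclusive means mean inhibition reaches the set limit but some replicate falls short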;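 further: 0% = DMSO neutral controls and 100% = 20 µM radicicol positive controls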
* = called active by the depositor; ? = inconclusive; . = no result shown; [ ] = remark or other dose.

SMILES	PAX8 inh HTS	Arr AP2 block	Rtt109 Vps75	HIV Env fusion	N-glyco inh	PfHsp90 yeast 2
COc1ccccc1C(=O)Nc1nc(-c2ccc(S(=O)(=O)N3CCOCC3)cc2)cs1	.	18	2	96*	-14	-15
C[C@@H]1CN([C@@H](C)CO)S(=O)(=O)c2ccc(-c3ccccc3)cc2O[C@H]1CN(C)Cc1cccnc1	?	.	.	32[16.7 µM]	.	.
CN1[C@H](C(=O)NC2Cc3ccccc3C2)[C@@H](CO)[C@@H]2Cn3c(ccc(-c4ccccc4)c3=O)[C@@H]21	8	.	.	.	.	.
Cc1ccc(S(=O)(=O)N(C)CC(=O)N2CCCC2)cc1	.	-10	1	.	-1	12
CC(=O)N(C)C[C@H]1Oc2cc(C#CC(C)C)ccc2S(=O)(=O)N([C@H](C)CO)C[C@H]1C	.	.	.	-3[16.7 µM]	.	.
O=C(O)CCC(=O)N1CCN(S(=O)(=O)c2ccc3ccccc3c2)CC1	-229	14	3	-11	0	-28
O=C(Nc1ccccc1C(=O)NC(Cc1ccccc1)C(=O)O)c1ccccc1 (stereo not drawn)	13	16	0	-7	1	-3
C[C@@H]1CN([C@H](C)CO)C(=O)Cc2cc(NC(=O)CCCN(C)C)ccc2O[C@@H]1CN(C)CC1CCCCC1	-11	.	.	-16[16.7 µM]	.	.
Cc1cc(C(=O)Nc2ccc(C(=O)O)cc2)c(C)o1	-30	-9	0	-14	0	6
COc1ccc([C@@H]2[C@@H]3C(=O)N(C(C)(C)C)C(=O)[C@@H]3[C@]3(Cc4ccccc4)C(=O)N(c4cccc(Cl)c4)C(=O)N23)cc1	15	.	3	80*	?	-25
Cc1ccc2nc(NC(=O)C3CCN(S(=O)(=O)c4cccs4)CC3)sc2c1	.	-14	4	80*	-11	0
CCC(=O)NC(c1ccc(C)cc1)c1cc(Cl)c2cccnc2c1O (stereo not drawn)	.	-4	2	.	-8	71
COc1ccccc1-c1cc(NC=O)c2ncc(-c3cccc(C(C)=O)c3)n2c1	.	.	.	67*	?	.
O=C(N[C@@H]1CC[C@H](CCn2cc(-c3ccccc3)nn2)O[C@H]1CO)c1ccccc1F	5	.	.	4[16.7 µM]	.	.
CCOC(=O)N1CCN(C(=O)/C(=C/c2cccc3ccccc23)NC(=O)c2ccc(OC)c(OC)c2)CC1	72*	2	3	9	0	-15
C[C@H]1CN([C@@H](C)CO)S(=O)(=O)c2ccc(C3=CCCCC3)cc2O[C@H]1CN(C)CC1CC1	.	.	.	-10[16.7 µM]	.	.
COc1ccc(-c2cc(C(=O)NNC(=S)NC(=O)c3c(-c4ccccc4)noc3C)[nH]n2)cc1	-16	13	-5	69*	1	-26
Cc1ccc(NC(=O)CSc2nc3ccccc3c(=O)n2Cc2cccs2)cc1	66*	8	-12	.	-3	-30
CNC[C@H]1Oc2ccc(NC(=O)CCC(F)(F)F)cc2CC(=O)N([C@@H](C)CO)C[C@@H]1C	-10	.	.	-8[16.7 µM]	.	.
Cc1ccccc1-c1ccc2c(c1)O[C@H](CN(C)C)[C@@H](C)CN([C@@H](C)CO)S2(=O)=O	.	.	.	-16[16.7 µM]	.	.
CCCCC(=O)NC(c1ccccc1Cl)c1c(O)ccc2ccccc12 (stereo not drawn)	13	3	-14	-7	-3	-27
C[C@H]1CCCCO[C@@H](CN(C)C(=O)Nc2ccc(C(F)(F)F)cc2)[C@@H](C)CN([C@@H](C)CO)C(=O)c2cc(NS(=O)(=O)c3cccs3)ccc2O1	62*	.	.	28[16.7 µM]	.	.
C[C@@H]1CN([C@@H](C)CO)C(=O)c2cc(NC(=O)Nc3ccccc3)ccc2O[C@@H](C)CCCCO[C@H]1CN(C)Cc1ccc2c(c1)OCO2	-15	.	.	8[16.7 µM]	.	.
COc1ccc(CCn2c(C)cc(C(=O)CSc3nc(N)cc(=O)[nH]3)c2C)cc1	.	4	-3	70*	-2	-4
Cc1ccc2c(C)nc(Nc3nc(CSc4nnnn4-c4ccccc4)cc(=O)[nH]3)nc2c1	.	14	-1	70*	-11	.
SMILES	PAX8 inh HTS	Arr AP2 block	Rtt109 Vps75	HIV Env fusion	N-glyco inh	PfHsp90 yeast 2
Cc1noc(C)c1NC(=O)N(C)C[C@@H]1Oc2ccc(NC(=O)NC(C)C)cc2CC(=O)N([C@@H](C)CO)C[C@@H]1C	-64	.	.	-6[16.7 µM]	.	.
COC(=O)[C@@H]1[C@@H](CO)[C@@H]2Cn3c(ccc(-c4ccncc4)c3=O)[C@@H]2N1CC1CCCCC1	-5	.	.	.	.	.
CN1CC(c2ccccc2Cl)C2(COc3ccccc3C2=O)C12C(=O)Nc1ccccc12 (stereo not drawn)	40	-5	-7	78*	-7	0
COCC(=O)Nc1ccc2c(c1)C(=O)N(C)[C@H]1CC[C@H](CC(=O)Nc3ccccc3F)O[C@@H]1CO2	11	.	.	-19[16.7 µM]	.	.
Nc1ccn([C@@H]2O[C@H](C(=O)NCc3ccc4c(c3)OCO4)[C@@H](O)[C@H]2O)c(=O)n1	-5	.	.	77*	0	.
COC(=O)[C@]12C[C@H](CC(=O)NCc3ccc(OC)c(OC)c3)C(=O)N(CCC3=CCCCC3)C1=C[C@H](C(C)(C)C)O[C@@H]2C	30	.	.	82*	.	.
O=C(CN1CCN(c2ncc(C(F)(F)F)cc2Cl)CC1)N1CCN(c2ncc(C(F)(F)F)cc2Cl)CC1	.	-8	-5	95*	3	30
CCN(CC)S(=O)(=O)c1cc([N+](=O)[O-])ccc1NNC(=O)Nc1ccc(F)cc1	.	-4	-3	57*	-4	12
C[C@@H]1CN([C@@H](C)CO)C(=O)c2cc(NC(=O)Nc3cccc4ccccc34)ccc2O[C@@H]1CN(C)S(C)(=O)=O	8	.	.	.	.	.
COc1ccccc1C1=NNC(=Nc2cccc(S(=O)(=O)N(C)C)c2)SC1	84*	17	-8	41	-1	-14
CC(C)OP(=O)(Nc1cccc2ccccc12)OC(C)C	18	-1	-9	94*	-3	-3
CC1(C)C2CCC1(C)C(OCCNCCOC(=O)Nc1ccccc1)C2 (stereo not drawn)	-17	-4	-9	69*	-3	-28
O=C(COC(=O)c1cc([N+](=O)[O-])ccc1NCCO)c1ccc(Cl)cc1	9	0	-1	14	2	10
